Data reported in ChEMBL document CHEMBL4382197, “Discovery of QCA570 as an Exceptionally Potent and Efficacious Proteolysis Targeting Chimera (PROTAC) Degrader of the Bromodomain and Extra-Terminal (BET) Proteins Capable of Inducing Complete and Durable Tumor Regression” (J Med Chem, 2018).
Activity calls are given as the source filed them. The rule behind the calls is not given here.

Key:
RS4-11 [1] = test: Growth inhibition of human RS4:11 cells after 96 hrs by CCK8 assay; type: functional, cell-based; conditions: RS4-11, 96 h
[2] = biological target: T1, Protein cereblon/Bromodomain-containing protein 2/Cullin-4A (Homo sapiens) (UniProt P25440+Q96SW2+Q13619); test: Protac activity at cereblon/cullin 4A/BRD2 in human MV4-11 cells assessed as BRD2 degradation at 30 to 100 pM after 3 hrs by Western blot analysis; type: cell-based
[3] = biological target: T2, Protein cereblon/Bromodomain-containing protein 4/Cullin-4A (Homo sapiens) (UniProt O60885+Q96SW2+Q13619); test: Protac activity at cereblon/cullin 4A/BRD4 in human MV4-11 cells assessed as BRD4 degradation at 10 pM after 3 hrs by Western blot analysis; type: cell-based
[4] = biological target: T3, Protein cereblon/Bromodomain-containing protein 3/Cullin-4A (Homo sapiens) (UniProt Q15059+Q96SW2+Q13619); test: Protac activity at cereblon/cullin 4A/BRD3 in human MV4-11 cells assessed as BRD3 degradation at 10 pM after 3 hrs by Western blot analysis; type: cell-based
Mus musculus [5] = test: In vivo Protac activity at cereblon/cullin/BRD2 in tumor of human RS4:11 cells xenografted in SCID mouse assessed as reduction in BRD2 protein expression at 1 to 5 mg/kg, iv administered as single dose and measured at 1 to 6 hrs by Western blot analysis; type: functional, organism-based
How it was run: (§1)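 SCID mice bearing subcutaneous RS4;11 tumors were given a single intravenous dose of 1 or 5 mg/kg. Tumors were harvested at 1, 6 and 24 h, two mice per time point. Tissue was ground in liquid nitrogen and lysed in CST buffer with protease inhibitors. 20 µg lysate per lane was probed for BRD2, BRD3, BRD4, c-Myc and cleaved PARP, with GAPDH as loading control.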

[6] = Toxicity in SCID mouse xenografted with human RS4:11 cells at 1 to 5 mg/kg, iv administered 3 times per week for 3 weeks; type: organism-based; conditions: in vivo, 504 h
How it was run: (§2)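 SCID mice received a subcutaneous dorsal implant of 5×10^6 RS4;11 cells in 50% Matrigel, one tumor per mouse. Mice were randomized at ~100 mm3 into treatment or vehicle groups. Doses were 1, 2.5 or 5 mg/kg three times weekly for 3 weeks, with body weight and signs of toxicity monitored.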

[7] = Toxicity in SCID mouse xenografted with human RS4:11 cells assessed weight loss at 1 to 5 mg/kg, iv administered 3 times per week for 3 weeks; type: organism-based; conditions: in vivo, 504 h; how it was run: as §2
MV4-11 [8] = test: Antitumor activity against human MV4-11 cells xenografted in SCID mouse assessed tumor regression at 5 mg/kg, iv administered 3 times per week for 2 weeks; type: functional, organism-based
How it was run: (§3)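 MV4;11 xenografts: 5×10^6 cells in 50% Matrigel injected subcutaneously on the dorsal side of SCID mice, one tumor per mouse. Mice randomized at ~100 mm3. Dosed intravenously three times a week for two weeks. Tumor volume = L × W2/2; body weight monitored.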

MV4-11 [9] = test: Induction of apoptosis in human MV4-11 cells after 24 to 48 hrs by Annexin V/propidium iodine-double staining-based flow cytometry; type: functional, cell-based
How it was run: (§4)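 Leukemia cells were treated for 24 h or 48 h at the indicated concentrations. They were then collected, washed in cold PBS and stained with Annexin V and propidium iodide. Apoptotic fraction was measured by flow cytometry.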

RS4-11 [10] = test: Induction of apoptosis in human RS4:11 cells at 0.3 to 10 nM after 24 hrs by Annexin V/propidium iodine-double staining-based flow cytometry relative to control; type: functional; how it was run: as §4
[11] = biological target: T1, Protein cereblon/Bromodomain-containing protein 2/Cullin-4A (Homo sapiens); test: Protac activity at cereblon/cullin 4A/BRD2 in human RS4:11 cells assessed as BRD2 degradation at 30 to 100 pM after 3 hrs by Western blot analysis; type: cell-based
[12] = biological target: T3, Protein cereblon/Bromodomain-containing protein 3/Cullin-4A (Homo sapiens); test: Protac activity at cereblon/cullin 4A/BRD3 in human RS4:11 cells assessed as BRD3 degradation at 10 pM after 3 hrs by Western blot analysis; type: cell-based
MOLM-13 = test: Induction of apoptosis in human MOLM13 cells after 24 hrs by Annexin V/propidium iodine-double staining-based flow cytometry; type: functional, cell-based; how it was run: as §4
RS4-11 [13] = test: Antitumor activity against human RS4:11 cells xenografted in SCID mouse assessed tumor growth inhibition at 5 mg/kg, iv administered weekly; type: functional, organism-based
How it was run: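 RS4;11 xenografts: 5×10^6 cells in 50% Matrigel injected subcutaneously on the dorsal side of SCID mice, one tumor per mouse. Randomized to treatment or vehicle at ~100 mm3. Intravenous dosing on several schedules, including 3 times per week for 3 weeks and weekly. Volume = L × W2/2; body weight tracked.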

MV4-11 [14] = test: Induction of apoptosis in human MV4-11 cells at 0.1 to 10 uM after 48 hrs by Annexin V/propidium iodine-double staining-based flow cytometry; type: functional, cell-based
MV4-11 [15] = test: Antitumor activity against human MV4-11 cells xenografted in SCID mouse assessed tumor regression at 1 mg/kg, iv administered 3 times per week for 2 weeks; type: functional, organism-based; how it was run: as §3
[16] = biological target: Protein cereblon/Eukaryotic peptide chain release factor GTP-binding subunit ERF3A/Cullin-4A (Homo sapiens) (UniProt Q96SW2+Q13619+P15170); test: Induction of Cereblon/Cullin 4A-mediated-GSPT1 degradation in human MV4-11 cells at 0.01 to 10 nM after 3 hrs by Western blot analysis; type: cell-based
[17] = biological target: T3, Protein cereblon/Bromodomain-containing protein 3/Cullin-4A (Homo sapiens); test: Protac activity at cereblon/cullin 4A/BRD3 in human RS4:11 cells assessed as BRD3 degradation at 0.5 nM after 3 hrs in presence of proteasome inhibitor MG132 by Western blot analysis; type: cell-based
How it was run: (§5)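 RS4;11 cells were pre-treated for 2 h with DMSO, lenalidomide (10 μM), MLN4924 (1 μM) or MG-132 (20 μM). The degrader was then added at 0.5 nM for 3 h. Lysates were immunoblotted for BRD2, BRD3 and BRD4, with GAPDH as loading control.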

MV4-11 [18] = test: Induction of apoptosis in human MV4-11 cells at 1 nM after 24 hrs by Annexin V/propidium iodine-double staining-based flow cytometry relative to control; type: functional; how it was run: as §4
MV4-11 [19] = test: Growth inhibition of human MV4-11 cells after 96 hrs by CCK8 assay; type: functional, cell-based; conditions: MV4-11, 96 h
MV4-11 [20] = test: Induction apoptosis in human MV4-11 cells assessed as caspase-3 activation at 0.3 nM after 24 hrs by Western blot analysis; type: functional, cell-based
How it was run: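 Cells (1.5–2×10^6/well) were treated for 24 h, washed in cold PBS and lysed in RIPA with protease inhibitors. 20 µg lysate was run on 4–20% or 4–12% gels and transferred to PVDF. Blots were probed for cleaved PARP and cleaved caspase 3, with GAPDH as loading control. Detection by ECL.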

Mus musculus [21] = test: In vivo Protac activity at cereblon/cullin/BRD4 in tumor of human RS4:11 cells xenografted in SCID mouse assessed as reduction in BRD4 protein expression at 1 to 5 mg/kg, iv administered as single dose and measured at 1 to 6 hrs post dose by Western blot analysis; type: functional, organism-based; how it was run: as §1
[22] = biological target: T1, Protein cereblon/Bromodomain-containing protein 2/Cullin-4A (Homo sapiens); test: Protac activity at cereblon/cullin 4A/BRD2 in human RS4:11 cells assessed as BRD2 degradation at 0.5 nM after 3 hrs in presence of lenalidomide by Western blot analysis; type: cell-based; how it was run: as §5
[23] = biological target: T2, Protein cereblon/Bromodomain-containing protein 4/Cullin-4A (Homo sapiens); test: Protac activity at cereblon/cullin 4A/BRD4 in human RS4:11 cells assessed as BRD4 degradation at 0.5 nM after 3 hrs in presence of proteasome inhibitor MG132 by Western blot analysis; type: cell-based; how it was run: as §5
[24] = biological target: T2, Protein cereblon/Bromodomain-containing protein 4/Cullin-4A (Homo sapiens); test: Protac activity at cereblon/cullin 4A/BRD4 in human RS4:11 cells assessed as BRD4 degradation at 10 pM after 3 hrs by Western blot analysis; type: cell-based

T1 sequence (P25440 whole entry, looked up): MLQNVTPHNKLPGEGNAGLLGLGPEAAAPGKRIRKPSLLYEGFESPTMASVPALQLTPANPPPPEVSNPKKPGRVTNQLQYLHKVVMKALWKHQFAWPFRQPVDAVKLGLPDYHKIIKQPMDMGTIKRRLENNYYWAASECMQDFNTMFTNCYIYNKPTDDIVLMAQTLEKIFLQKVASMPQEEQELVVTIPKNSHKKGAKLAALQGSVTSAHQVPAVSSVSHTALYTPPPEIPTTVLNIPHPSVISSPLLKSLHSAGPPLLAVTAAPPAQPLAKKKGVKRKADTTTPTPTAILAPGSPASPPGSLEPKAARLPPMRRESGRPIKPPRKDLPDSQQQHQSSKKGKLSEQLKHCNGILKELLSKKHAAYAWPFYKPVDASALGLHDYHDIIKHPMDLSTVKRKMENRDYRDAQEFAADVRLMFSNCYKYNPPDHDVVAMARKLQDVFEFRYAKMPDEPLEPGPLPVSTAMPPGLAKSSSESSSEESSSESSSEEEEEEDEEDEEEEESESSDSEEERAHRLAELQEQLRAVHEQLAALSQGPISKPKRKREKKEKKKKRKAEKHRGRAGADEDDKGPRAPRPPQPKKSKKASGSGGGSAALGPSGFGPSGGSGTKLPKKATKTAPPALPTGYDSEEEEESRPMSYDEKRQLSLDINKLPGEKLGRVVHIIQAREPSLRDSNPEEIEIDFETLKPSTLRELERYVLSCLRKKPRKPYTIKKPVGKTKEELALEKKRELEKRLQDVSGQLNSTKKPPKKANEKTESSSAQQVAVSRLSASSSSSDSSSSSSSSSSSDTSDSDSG
T1 sequence (Q13619 whole entry, looked up): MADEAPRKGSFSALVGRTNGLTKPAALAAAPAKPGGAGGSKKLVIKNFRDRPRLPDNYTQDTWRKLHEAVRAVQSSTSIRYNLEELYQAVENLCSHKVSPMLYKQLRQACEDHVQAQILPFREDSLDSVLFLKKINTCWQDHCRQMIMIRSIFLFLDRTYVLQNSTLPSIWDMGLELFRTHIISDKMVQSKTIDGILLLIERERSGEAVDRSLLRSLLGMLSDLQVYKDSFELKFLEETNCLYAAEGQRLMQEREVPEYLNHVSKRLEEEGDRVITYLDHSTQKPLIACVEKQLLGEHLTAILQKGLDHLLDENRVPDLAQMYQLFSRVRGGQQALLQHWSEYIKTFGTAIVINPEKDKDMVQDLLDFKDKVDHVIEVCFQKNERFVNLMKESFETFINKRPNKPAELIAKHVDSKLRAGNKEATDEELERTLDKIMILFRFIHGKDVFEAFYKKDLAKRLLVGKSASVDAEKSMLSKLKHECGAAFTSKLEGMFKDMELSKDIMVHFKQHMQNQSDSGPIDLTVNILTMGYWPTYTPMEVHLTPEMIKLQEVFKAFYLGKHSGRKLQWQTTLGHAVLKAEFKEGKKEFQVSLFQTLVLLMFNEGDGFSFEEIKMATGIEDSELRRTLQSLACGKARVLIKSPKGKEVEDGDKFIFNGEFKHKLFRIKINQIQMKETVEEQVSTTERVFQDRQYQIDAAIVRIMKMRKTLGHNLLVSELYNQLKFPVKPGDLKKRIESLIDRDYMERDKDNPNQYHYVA
T1 sequence (Q96SW2 whole entry, looked up): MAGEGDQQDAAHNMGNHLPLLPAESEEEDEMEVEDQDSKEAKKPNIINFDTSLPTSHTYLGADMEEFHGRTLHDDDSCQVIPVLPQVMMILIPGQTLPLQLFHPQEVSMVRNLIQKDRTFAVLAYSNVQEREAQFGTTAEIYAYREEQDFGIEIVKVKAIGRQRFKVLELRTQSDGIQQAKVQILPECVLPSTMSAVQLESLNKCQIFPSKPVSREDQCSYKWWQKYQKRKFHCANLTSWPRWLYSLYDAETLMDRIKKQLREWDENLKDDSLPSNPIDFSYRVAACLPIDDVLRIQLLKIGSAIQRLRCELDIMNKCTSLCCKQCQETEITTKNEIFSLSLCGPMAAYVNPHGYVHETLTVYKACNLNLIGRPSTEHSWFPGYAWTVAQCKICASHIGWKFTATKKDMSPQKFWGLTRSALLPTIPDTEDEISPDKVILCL
T3 sequence (Q13619 whole entry, looked up): as the sequence (Q13619 whole entry, looked up) above
T3 sequence (Q15059 whole entry, looked up): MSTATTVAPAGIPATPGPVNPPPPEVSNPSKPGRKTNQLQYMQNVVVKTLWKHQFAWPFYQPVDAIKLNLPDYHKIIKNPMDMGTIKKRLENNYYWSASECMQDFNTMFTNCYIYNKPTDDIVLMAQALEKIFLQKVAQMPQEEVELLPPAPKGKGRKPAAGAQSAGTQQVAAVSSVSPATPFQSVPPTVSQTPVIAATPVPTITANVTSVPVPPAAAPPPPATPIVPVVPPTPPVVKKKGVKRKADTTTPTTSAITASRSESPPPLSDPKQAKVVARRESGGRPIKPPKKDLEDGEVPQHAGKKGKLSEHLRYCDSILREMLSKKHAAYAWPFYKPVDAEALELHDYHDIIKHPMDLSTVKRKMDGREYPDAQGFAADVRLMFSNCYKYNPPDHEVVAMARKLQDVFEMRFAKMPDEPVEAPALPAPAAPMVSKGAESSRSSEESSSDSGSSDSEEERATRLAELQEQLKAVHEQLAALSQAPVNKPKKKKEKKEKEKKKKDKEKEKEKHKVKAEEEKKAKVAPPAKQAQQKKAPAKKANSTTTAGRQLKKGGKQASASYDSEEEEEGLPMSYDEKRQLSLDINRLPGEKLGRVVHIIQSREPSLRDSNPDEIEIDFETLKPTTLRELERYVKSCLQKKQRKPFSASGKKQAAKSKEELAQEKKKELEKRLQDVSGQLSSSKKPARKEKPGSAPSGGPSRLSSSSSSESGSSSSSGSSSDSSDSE
T3 sequence (Q96SW2 whole entry, looked up): as the sequence (Q96SW2 whole entry, looked up) above
Protein cereblon/Eukaryotic peptide chain release factor GTP-binding subunit ERF3A/Cullin-4A (Homo sapiens), sequence (P15170 whole entry, looked up): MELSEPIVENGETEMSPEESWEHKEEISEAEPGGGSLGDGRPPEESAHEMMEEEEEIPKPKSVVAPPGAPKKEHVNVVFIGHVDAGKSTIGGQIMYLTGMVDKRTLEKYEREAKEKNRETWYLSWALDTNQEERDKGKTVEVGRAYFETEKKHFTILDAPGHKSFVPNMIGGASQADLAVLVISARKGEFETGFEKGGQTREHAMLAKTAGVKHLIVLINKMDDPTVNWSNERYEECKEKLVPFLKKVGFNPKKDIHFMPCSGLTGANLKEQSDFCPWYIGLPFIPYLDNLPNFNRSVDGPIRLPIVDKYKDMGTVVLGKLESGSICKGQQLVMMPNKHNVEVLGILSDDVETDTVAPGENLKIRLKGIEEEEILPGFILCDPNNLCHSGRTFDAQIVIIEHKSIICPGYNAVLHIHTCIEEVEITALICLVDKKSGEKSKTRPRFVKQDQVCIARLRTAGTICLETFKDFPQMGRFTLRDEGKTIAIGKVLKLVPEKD
Protein cereblon/Eukaryotic peptide chain release factor GTP-binding subunit ERF3A/Cullin-4A (Homo sapiens), sequence (Q13619 whole entry, looked up): as the sequence (Q13619 whole entry, looked up) above
Protein cereblon/Eukaryotic peptide chain release factor GTP-binding subunit ERF3A/Cullin-4A (Homo sapiens), sequence (Q96SW2 whole entry, looked up): as the sequence (Q96SW2 whole entry, looked up) above

With Cc1nnc2n1Cc1sc(C#Cc3cnn(CCCC#Cc4cccc5c4CN(C4CCC(=O)NC4=O)C5=O)c3)c(Cc3ccccc3)c1OC2 (stereo not given) the IC50 (RS4-11 [1]) was 0.032 nM, the Activity [2] was “Active” and the Activity [3] was “Active”. The Activity [4] was “Active”, the Activity (Mus musculus [5]) was “Active” and the Activity [6] was “Non-Toxic”. The Activity [7] was “Non-Toxic”, the Activity (MV4-11 [8]) was “Active” and the Activity (MV4-11 [9]) was “Dose-dependent effect”. The Activity (RS4-11 [10]) was 15 - 30%, the Activity [11] was “Active” and the Activity [12] was “Active”. For the same compound, the Activity (MOLM-13) was “Dose-dependent effect”, the TGI (RS4-11 [13]) was “Active” and the Activity (MV4-11 [14]) was “Active”. For the same compound, the Activity (MV4-11 [15]) was “Active”, the Activity [16] was “inactive” and the Activity [17] was “inactive”. The Activity (MV4-11 [18]) was >60%, the IC50 (MV4-11 [19]) was 0.0083 nM and the Activity (MV4-11 [20]) was “Active”. The Activity (Mus musculus [21]) was “Active”, the Activity [22] was “inactive” and the Activity [23] was “inactive”. For the same compound, the Activity [24] was “Active”.
